B1: Osa-1-4 twister ribozyme (parent)
chain: CCGCCUAACACUGCCAAUGCCGGUCCCAAGCCCGGAUAAAAGUGGAGGGGGCGG

The source of these data is the RNAGym collection of RNA variant scans (doi:10.1002/anie.201605470).

The data set covers variants of B1. Put plainly: self-cleavage, relative activity (ratio to wild type); higher = more cleavage; co-transcriptional. The method in brief: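 A DNA template for a 54-nucleotide Oryza sativa twister ribozyme was synthesised with 97 % wild-type base and 1 % of each other base at the 48 positions downstream of the cleavage site. It was transcribed in vitro for 2 h at 37 °C, allowing co-transcriptional self-cleavage, then reverse-transcribed with a template-switching oligonucleotide, PCR-amplified and deep-sequenced. Cleavage status was scored from reads with or without upstream sequence. Relative activity is fraction cleaved normalised to wild type.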
Consider G48U U12C, for which the self-cleavage was 0.04.

With G48U U12A, the self-cleavage came to 0.07.

On to G48U U12G, for which the self-cleavage turned out to be 0.05.

As to G48C U24G, the self-cleavage is 0.01.

As to G48C U24A, the self-cleavage was 0.04.

For G48C U24C, the self-cleavage amounted to 0.04.

With A46U G30U, the self-cleavage is 0.02.

Take A46U G30C: the self-cleavage was found to be 0.01.

On to A46U G30A, for which the self-cleavage is 0.02.

Take A46U G34C: the self-cleavage amounted to 0.07.

As for A46U G34A, the self-cleavage was 0.06.

On to A46U G34U, for which the self-cleavage turned out to be 0.06.

For the variant G47A G49U, the self-cleavage was 0.04.

In the case of G47A G49C, the self-cleavage was 0.04.

Take G47A G49A: the self-cleavage worked out at 0.05.

In the case of A46U G53U, the self-cleavage amounted to 0.09.

In the case of A46U G53A, the self-cleavage is 0.1.

In the case of A46U G53C, the self-cleavage turned out to be 0.05.

For the variant G47U G53A, the self-cleavage was found to be 0.18.

Regarding G47U G53C, the self-cleavage is 0.06.

Turning to G47U G53U, the self-cleavage worked out at 0.1.

G47A U43C: the self-cleavage stood at 0.09.

In the case of G47A U43A, the self-cleavage amounted to 0.11.

Consider G47A U43G, for which the self-cleavage turned out to be 0.1.

Consider G48C G50C, for which the self-cleavage worked out at 0.1.

Take G48C G50U: the self-cleavage amounted to 0.1.

For G48C G50A, the self-cleavage was 0.3.

A46U C33U: the self-cleavage is 0.06.

Consider A46U C33G, for which the self-cleavage came out at 0.03.

With A46U C33A, the self-cleavage was found to be 0.05.

Turning to G49C G53U, the self-cleavage was determined as 0.05.

In the case of G49C G53C, the self-cleavage was found to be 0.03.

Turning to G49C G53A, the self-cleavage is 0.06.

As for G47A U37G, the self-cleavage was determined as 0.62.

On to G47A U37A, for which the self-cleavage worked out at 0.28.

On to G47A U37C, for which the self-cleavage is 0.44.

Turning to G48A G49A, the self-cleavage came out at 0.05.

On to G48A G49U, for which the self-cleavage was 0.04.

Take G48A G49C: the self-cleavage was found to be 0.03.

Regarding G49C G51A, the self-cleavage worked out at 0.12.

Regarding G49C G51C, the self-cleavage amounted to 0.04.

As for G49C G51U, the self-cleavage turned out to be 0.08.

As for G48C U43A, the self-cleavage was found to be 0.08.

With G48C U43C, the self-cleavage is 0.07.

With G48C U43G, the self-cleavage stood at 0.07.

In the case of A46U G19C, the self-cleavage was 0.03.

Regarding A46U G19U, the self-cleavage came to 0.04.

In the case of A46U G19A, the self-cleavage was determined as 0.06.

Turning to G48A G50C, the self-cleavage was 0.09.

Turning to G48A G50A, the self-cleavage is 0.16.

As for G48A G50U, the self-cleavage is 0.09.

G48U G53A: the self-cleavage turned out to be 0.1.

For the variant G48U G53U, the self-cleavage was found to be 0.08.

For G48U G53C, the self-cleavage worked out at 0.06.

As for G49A G51A, the self-cleavage is 0.33.

Regarding G49A G51U, the self-cleavage came to 0.15.

For the variant G49A G51C, the self-cleavage worked out at 0.09.

On to A46U G51C, for which the self-cleavage came to 0.05.

With A46U G51A, the self-cleavage was 0.09.

For the variant A46U G51U, the self-cleavage was 0.06.

For G47C U24C, the self-cleavage was determined as 0.04.

As to G47C U24A, the self-cleavage came to 0.03.

For G47C U24G, the self-cleavage is 0.01.

Consider G48A, for which the self-cleavage is 0.14.

Regarding G48C, the self-cleavage came to 0.12.

Consider G48U, for which the self-cleavage turned out to be 0.1.

As to G49A U18C, the self-cleavage was determined as 0.16.

As for G49A U18G, the self-cleavage was determined as 0.29.

Consider G49A U18A, for which the self-cleavage turned out to be 0.16.

Turning to G48U G49U, the self-cleavage came to 0.05.

Regarding G48U G49A, the self-cleavage worked out at 0.04.

Consider G48U G49C, for which the self-cleavage was determined as 0.03.

As for G49C U18G, the self-cleavage was determined as 0.09.

Take G49C U18C: the self-cleavage turned out to be 0.05.

On to G49C U18A, for which the self-cleavage came to 0.05.

As for G48A U37G, the self-cleavage was found to be 0.16.

On to G48A U37C, for which the self-cleavage is 0.11.

As to G48A U37A, the self-cleavage stood at 0.06.

With A46U G45U, the self-cleavage was found to be 0.03.

Regarding A46U G45C, the self-cleavage came out at 0.04.

A46U G45A: the self-cleavage turned out to be 0.08.

For the variant G48A G51C, the self-cleavage is 0.04.

For G48A G51A, the self-cleavage came to 0.1.

Consider G48A G51U, for which the self-cleavage turned out to be 0.05.

In the case of A46U U43A, the self-cleavage came out at 0.08.

In the case of A46U U43G, the self-cleavage was 0.07.

For the variant A46U U43C, the self-cleavage was determined as 0.06.

As to G48A U18G, the self-cleavage is 0.13.

In the case of G48A U18A, the self-cleavage is 0.09.

As to G48A U18C, the self-cleavage is 0.1.

With G47U U12G, the self-cleavage was 0.05.

For G47U U12C, the self-cleavage came out at 0.07.

For the variant G47U U12A, the self-cleavage is 0.07.

As for G49A U43C, the self-cleavage is 0.07.

On to G49A U43A, for which the self-cleavage came to 0.08.

Regarding G49A U43G, the self-cleavage amounted to 0.08.

For the variant G47U U37A, the self-cleavage stood at 0.23.

For G47U U37G, the self-cleavage came out at 0.51.

Turning to G47U U37C, the self-cleavage is 0.37.

As to A46U G22A, the self-cleavage turned out to be 0.09.

For A46U G22C, the self-cleavage is 0.03.

In the case of A46U G22U, the self-cleavage is 0.06.

As for G49C U24G, the self-cleavage was 0.01.

Take G49C U24C: the self-cleavage worked out at 0.05.

For the variant G49C U24A, the self-cleavage came out at 0.03.

In the case of G48A G54U, the self-cleavage is 0.37.

For the variant G48A G54C, the self-cleavage amounted to 0.15.

Regarding G48A G54A, the self-cleavage came out at 0.15.

For G48A G53U, the self-cleavage was found to be 0.09.

Regarding G48A G53A, the self-cleavage was found to be 0.11.

Take G48A G53C: the self-cleavage came out at 0.07.

G48A U12C: the self-cleavage worked out at 0.04.

Consider G48A U12G, for which the self-cleavage was 0.04.

Regarding G48A U12A, the self-cleavage turned out to be 0.07.

With G49A G53A, the self-cleavage is 0.11.

As to G49A G53U, the self-cleavage was found to be 0.09.

With G49A G53C, the self-cleavage worked out at 0.05.

Turning to G48U U37C, the self-cleavage was 0.09.

Consider G48U U37A, for which the self-cleavage amounted to 0.05.

As to G48U U37G, the self-cleavage came to 0.11.

Consider G47A G50U, for which the self-cleavage was found to be 0.09.

With G47A G50A, the self-cleavage is 0.36.

In the case of G47A G50C, the self-cleavage was found to be 0.07.

As for G47U U24C, the self-cleavage was determined as 0.03.

For the variant G47U U24G, the self-cleavage was 0.02.

With G47U U24A, the self-cleavage was determined as 0.05.

Regarding A46U U24C, the self-cleavage amounted to 0.05.

On to A46U U24A, for which the self-cleavage was 0.04.

Consider A46U U24G, for which the self-cleavage came out at 0.01.

G47C G53A: the self-cleavage was determined as 0.1.

G47C G53C: the self-cleavage came out at 0.06.

On to G47C G53U, for which the self-cleavage was found to be 0.08.

With G48U U24A, the self-cleavage amounted to 0.03.

With G48U U24C, the self-cleavage turned out to be 0.03.

Consider G48U U24G, for which the self-cleavage was 0.01.

As to G48C G49C, the self-cleavage was found to be 0.07.

G48C G49U: the self-cleavage came out at 0.04.

Regarding G48C G49A, the self-cleavage is 0.05.

A46U C52U: the self-cleavage came to 0.09.

For the variant A46U C52G, the self-cleavage amounted to 0.12.

Regarding A46U C52A, the self-cleavage is 0.1.

As for G47A U18C, the self-cleavage was determined as 0.22.

For the variant G47A U18A, the self-cleavage is 0.33.

As for G47A U18G, the self-cleavage came to 0.56.

G47C G49C: the self-cleavage stood at 0.06.

Take G47C G49A: the self-cleavage was found to be 0.05.

Consider G47C G49U, for which the self-cleavage amounted to 0.03.

Consider A46U G23U, for which the self-cleavage was 0.03.

A46U G23C: the self-cleavage came out at 0.02.

Turning to A46U G23A, the self-cleavage worked out at 0.06.

As to G47A G53U, the self-cleavage came out at 0.08.

G47A G53C: the self-cleavage came out at 0.06.

Consider G47A G53A, for which the self-cleavage turned out to be 0.13.

On to G47U U43C, for which the self-cleavage was 0.08.

For G47U U43G, the self-cleavage was 0.07.

On to G47U U43A, for which the self-cleavage came to 0.1.

For G47C U18G, the self-cleavage is 0.24.

With G47C U18C, the self-cleavage turned out to be 0.1.

Consider G47C U18A, for which the self-cleavage is 0.12.

Take G49C U37C: the self-cleavage was 0.07.

Take G49C U37A: the self-cleavage turned out to be 0.05.

Regarding G49C U37G, the self-cleavage worked out at 0.08.

As for G47C U43G, the self-cleavage was 0.07.

In the case of G47C U43A, the self-cleavage stood at 0.1.

Regarding G47C U43C, the self-cleavage came to 0.08.

As to G47U G54A, the self-cleavage stood at 0.28.

Turning to G47U G54C, the self-cleavage is 0.32.
